Results published in ChEMBL document CHEMBL1144738, “Cytotoxic diterpenoids and sesquiterpenoids from Pteris multifida” (J Nat Prod, 2008).

Legend:
HepG2 = test: Cytotoxicity against human HepG2 cells by SRB method; type: functional, cell-based
In short: (§1)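 Adherent cells were grown in RPMI1640 with 10% FBS, 100 U/mL penicillin and 100 U/mL streptomycin, then plated and incubated for 24 h. They were exposed to test compounds at 10^-2 to 10^2 µM for 72 h. Growth inhibition was read by sulforhodamine B (SRB) staining and expressed as IC50, the mean of triplicate points. Adriamycin and taxotere were positive controls.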

KB = test: Cytotoxicity against human KB cells by SRB method; type: functional, cell-based; in short: as §1
LoVo = test: Cytotoxicity against human LoVo cells by SRB method; type: functional, cell-based; in short: as §1
K562 = test: Cytotoxicity against human K562 cells by WST-1 method

Structure (SMILES)	IC50 (HepG2)	IC50 (KB)	IC50 (LoVo)	IC50 (K562)
C=C1[C@@H]2CC[C@H]3[C@]4(C)C[C@H](O)C[C@](C)(CO)[C@H]4CC[C@]3(C2)[C@H]1O	> 100 µM	26.4 µM	20.3 µM	> 100 µM
C=C1[C@@H]2CC[C@H]3[C@]4(C)C[C@H](O)C[C@](C)(CO)[C@H]4CC[C@]3([C@@H]2O)[C@H]1O	> 100 µM	69.6 µM	76.3 µM	> 100 µM
Cc1cc2c(c(C)c1CCO[C@@H]1O[C@H](CO)[C@@H](OC(=O)/C=C/c3ccc(O)cc3)[C@H](O)[C@H]1O)C(=O)[C@H](C)C2	> 100 µM	45.3 µM	> 400 µM	64.6 µM
Cc1cc2c(c(C)c1CCO)C(=O)[C@H](C)[C@@H]2O[C@@H]1O[C@H](CO)[C@@H](OC(=O)/C=C/c2ccc(O)cc2)[C@H](O)[C@H]1O	9.26 µM	23.8 µM	> 400 µM	9.57 µM
CC1(C)C[C@@H](O)C[C@]2(C)[C@@H]1[C@H](O)C[C@@]13C[C@@H](CC[C@H]12)[C@@](O)(CO)C3	82.4 µM	53.7 µM	91.7 µM	81.9 µM
Cc1cc2c(c(C)c1CCO)C(=O)[C@@H](C)[C@@H]2O[C@@H]1O[C@H](CO)[C@@H](OC(=O)/C=C/c2ccc(O)cc2)[C@H](O)[C@H]1O	8.69 µM	14.2 µM	11.3 µM	10.6 µM
CC(=O)O[C@@]12CO[C@@H]1C[C@H](O)[C@@]1(C)C(=O)[C@H](O)C3=C(C)[C@@H](OC(=O)[C@H](O)[C@@H](NC(=O)OC(C)(C)C)c4ccccc4)C[C@@](O)([C@@H](OC(=O)c4ccccc4)[C@H]21)C3(C)C [DOCETAXEL]		0.00114 µM	0.00197 µM	
COc1cccc2c1C(=O)c1c(O)c3c(c(O)c1C2=O)C[C@@](O)(C(=O)CO)C[C@@H]3O[C@H]1C[C@H](N)[C@H](O)[C@H](C)O1 [DOXORUBICIN]	0.06 µM	> 400 µM	> 400 µM	0.09 µM
